pIC50: −log10 of the molar value.
Legend:
[1] = system: MV4-11; assay: Antiproliferative activity against human MV4-11 cells after 72 hrs by Celltiter-Glo assay; format: functional; conditions: MV4-11, 72 h
How it was run: (§1)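 Cells seeded at 3000/well in 96-well plates, exposed to serially diluted compound for 72 h at 37 °C, 5% CO2. Viability read by CellTiter-Glo luminescence and normalized to DMSO control. GI50 derived from curve fit, mean of three independent measurements. Culture media: DMEM/10% FBS for adherent lines; IMDM for MV4-11 and MEC-1/2; RPMI 1640 for suspension lines and CHL.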

[2] = Antiproliferative activity against human MEC1 cells after 72 hrs by Celltiter-Glo assay; format: functional; conditions: MEC1, 72 h; how it was run: as §1
[3] = target: CDK9/Cyclin K (Homo sapiens, UniProt P50750); assay: Inhibition of CDK9/Cyclin K (unknown origin) using PDKtide as substrate incubated at 37 degreeC for 1 hr followed by incubation at room temperature for 5 mins by ADP-Glo reagent based luminescence assay; format: protein-complex assay
[4] = Antiproliferative activity against Chinese hamster CHL cells after 72 hrs by Celltiter-Glo assay; conditions: Cricetulus griseus

Sequence of CDK9/Cyclin K (P50750 whole entry): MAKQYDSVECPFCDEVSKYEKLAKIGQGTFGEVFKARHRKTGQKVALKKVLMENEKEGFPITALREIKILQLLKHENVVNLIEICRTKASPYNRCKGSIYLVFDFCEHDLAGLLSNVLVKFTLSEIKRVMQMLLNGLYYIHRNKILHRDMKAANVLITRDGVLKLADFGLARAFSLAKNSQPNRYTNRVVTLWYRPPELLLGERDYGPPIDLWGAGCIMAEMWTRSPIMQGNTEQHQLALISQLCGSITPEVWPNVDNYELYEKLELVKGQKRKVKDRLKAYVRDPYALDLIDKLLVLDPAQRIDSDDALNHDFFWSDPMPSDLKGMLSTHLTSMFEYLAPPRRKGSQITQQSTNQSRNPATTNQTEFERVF
Sequence of CDK9/Cyclin K (O75909 whole entry, further chain): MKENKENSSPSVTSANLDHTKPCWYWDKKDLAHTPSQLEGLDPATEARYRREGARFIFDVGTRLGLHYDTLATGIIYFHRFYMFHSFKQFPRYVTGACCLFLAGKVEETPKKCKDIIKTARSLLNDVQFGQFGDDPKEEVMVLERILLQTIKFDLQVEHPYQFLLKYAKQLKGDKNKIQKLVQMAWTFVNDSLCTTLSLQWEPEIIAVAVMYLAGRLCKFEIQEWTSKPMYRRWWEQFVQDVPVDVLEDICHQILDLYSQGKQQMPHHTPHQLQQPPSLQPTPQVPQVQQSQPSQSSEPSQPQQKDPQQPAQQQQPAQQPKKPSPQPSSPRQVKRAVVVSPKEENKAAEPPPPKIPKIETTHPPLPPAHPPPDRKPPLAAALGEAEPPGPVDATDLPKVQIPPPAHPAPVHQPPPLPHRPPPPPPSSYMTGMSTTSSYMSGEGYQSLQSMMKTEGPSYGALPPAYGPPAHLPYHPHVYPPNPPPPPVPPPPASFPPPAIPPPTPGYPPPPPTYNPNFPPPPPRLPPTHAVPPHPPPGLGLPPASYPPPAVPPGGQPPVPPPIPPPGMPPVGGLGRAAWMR

SMILES | GI50 [1] [µM] | pIC50 [3] | GI50 [2] [µM] | GI50 [4] [µM]
COCCN[C@H]1CC[C@H](Nc2cc(-c3csc(NCC4CCOCC4)n3)c(C)cn2)CC1 | 1.62 | 6.60 | 3.56 | 5.01
COCCN[C@H]1CC[C@H](Nc2cc(-c3csc(NCc4ccc(F)cc4)n3)c(Cl)cn2)CC1 | 0.88 | 8.70 | 0.45 | 1.1
COCCNc1cc(-c2csc(NCC3CCOCC3)n2)c(Cl)cn1 | > 10 | 5.98 | > 10 | > 10
CC(=O)N[C@H]1CC[C@H](Nc2cc(-c3csc(NCC4CCOCC4)n3)c(Cl)cn2)CC1 | 3.6 | 7.00 | > 10 | > 10
COCCN[C@H]1CC[C@H](Nc2cc(-c3csc(NCC4CCC4)n3)c(Cl)cn2)CC1 | > 10 | 6.97 | 2.26 | 1.29
Fc1cc(-c2csc(NCC3CCOCC3)n2)c(Cl)cn1 | > 10 | 6.25 | > 10 | > 10
COCC(=O)N[C@H]1CC[C@H](Nc2cc(-c3csc(NCC4CCOCC4)n3)c(Cl)cn2)CC1 | > 10 | 5.72 | > 10 | > 10

The next compounds have a lower GI50 [1] than those just listed; values first:

GI50 [1] [µM] | pIC50 [3] | SMILES | GI50 [2] [µM] | GI50 [4] [µM]
0.14 | 7.66 | N[C@H]1CC[C@H](Nc2cc(-c3csc(NCC4CCOCC4)n3)c(Cl)cn2)CC1 | 0.27 | 3.5
0.17 | 8.70 | COCCN[C@H]1CC[C@H](Nc2cc(-c3csc(NCC4CCOCC4)n3)c(Cl)cn2)CC1 | 1.24 | 0.534
0.55 | 5.64 | O=C(Nc1cc(-c2csc(NCC3CCOCC3)n2)c(Cl)cn1)c1ccc(F)cc1 | 3.6 | 0.93
0.752 | 7.77 | COCCN[C@H]1CC[C@H](Nc2cc(-c3csc(NCC(F)(F)F)n3)c(Cl)cn2)CC1 | 1.1 | 0.877
0.82 | 7.57 | COCCN[C@H]1CC[C@H](Nc2cc(-c3csc(NCC4CCCCC4)n3)c(Cl)cn2)CC1 | 0.85 | 8
0.14 | 6.13 | COC[C@@H](C)N[C@H]1CC[C@H](Nc2cc(-c3csc(NCC4CCOCC4)n3)c(Cl)cn2)CC1 | 0.31 | 1.1
0.493 | 7.05 | COCCN[C@H]1CC[C@H](Nc2cc(-c3csc(NCC4CCOC4)n3)c(Cl)cn2)CC1 (some centres undefined) | 0.883 | > 10
0.34 | 7.85 | COCCN[C@H]1CC[C@H](Nc2cc(-c3csc(SCC4CCOCC4)n3)c(Cl)cn2)CC1 | 0.8 | 5.6
0.33 | 7.85 | COCCN[C@H]1CC[C@H](Nc2cc(-c3csc(NCc4ccccc4)n3)c(Cl)cn2)CC1 | 0.47 | 1

— ChEMBL document CHEMBL4261600 (Eur J Med Chem, 2018)
